Laboratory results as given in ChEMBL document CHEMBL5247599, “New β-arylchalcogeno amines with procognitive properties targeting Carbonic Anhydrases and Monoamine Oxidases” (Eur J Med Chem, 2022).

Key:
[1] = molecular target: Carbonic anhydrase 5A, mitochondrial (Homo sapiens) (UniProt P35218); test: Binding affinity to human CA5a by phenol red dye based stopped flow CO2 hydration assay; details: filed as activator
Outline: (§1)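 Purified recombinant human CA isoforms. CA-catalysed CO2 hydration was followed by stopped-flow with phenol red at 557 nm, taking initial rates over 10–100 s from at least six traces of the first 5–10% of reaction. Uncatalysed rates were subtracted. Activator stocks were 0.1 mM in deionised water, diluted down to 0.1 nM in assay buffer. K_A came from non-linear least-squares Michaelis–Menten fitting.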

[2] = molecular target: Carbonic anhydrase 14 (Homo sapiens) (UniProt Q9ULX7); test: Binding affinity to human CA14 by phenol red dye based stopped flow CO2 hydration assay; details: filed as activator; outline: as §1
Carbonic anhydrase 14 (Homo sapiens), sequence (Q9ULX7 whole entry): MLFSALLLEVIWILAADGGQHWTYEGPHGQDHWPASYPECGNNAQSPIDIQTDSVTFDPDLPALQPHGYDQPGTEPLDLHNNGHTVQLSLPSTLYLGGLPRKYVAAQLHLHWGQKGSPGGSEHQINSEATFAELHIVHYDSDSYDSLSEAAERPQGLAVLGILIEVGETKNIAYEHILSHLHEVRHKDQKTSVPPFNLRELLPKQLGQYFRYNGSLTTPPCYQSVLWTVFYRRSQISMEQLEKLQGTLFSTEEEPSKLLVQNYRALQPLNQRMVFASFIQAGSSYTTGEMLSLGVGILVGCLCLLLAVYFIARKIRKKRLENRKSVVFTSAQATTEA

[3] = molecular target: Carbonic anhydrase 13 (Homo sapiens) (UniProt Q8N1Q1); test: Binding affinity to human CA13 by phenol red dye based stopped flow CO2 hydration assay; details: filed as activator; outline: as §1
Carbonic anhydrase 13 (Homo sapiens), sequence (Q8N1Q1 whole entry, looked up): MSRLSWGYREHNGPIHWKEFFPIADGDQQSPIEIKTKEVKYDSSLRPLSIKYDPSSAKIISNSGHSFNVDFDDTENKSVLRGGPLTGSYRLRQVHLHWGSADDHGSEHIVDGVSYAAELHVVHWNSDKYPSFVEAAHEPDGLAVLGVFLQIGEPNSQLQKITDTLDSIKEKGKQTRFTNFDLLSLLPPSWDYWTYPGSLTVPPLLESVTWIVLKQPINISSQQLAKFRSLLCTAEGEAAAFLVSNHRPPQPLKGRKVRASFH

[4] = molecular target: Carbonic anhydrase 9 (Homo sapiens) (UniProt Q16790); test: Binding affinity to human CA9 by phenol red dye based stopped flow CO2 hydration assay; details: filed as activator; outline: as §1
[5] = molecular target: Carbonic anhydrase 7 (Homo sapiens) (UniProt P43166); test: Binding affinity to human CA7 by phenol red dye based stopped flow CO2 hydration assay; details: filed as activator; outline: as §1
Carbonic anhydrase 7 (Homo sapiens), sequence (P43166 whole entry): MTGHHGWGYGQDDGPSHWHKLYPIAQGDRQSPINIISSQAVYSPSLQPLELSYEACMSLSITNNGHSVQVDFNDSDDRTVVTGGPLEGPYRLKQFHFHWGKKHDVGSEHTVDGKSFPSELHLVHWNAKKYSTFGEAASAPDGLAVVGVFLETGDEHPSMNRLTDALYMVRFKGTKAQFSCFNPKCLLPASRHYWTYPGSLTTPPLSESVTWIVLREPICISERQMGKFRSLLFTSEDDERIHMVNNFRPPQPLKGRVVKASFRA

[6] = molecular target: Carbonic anhydrase 4 (Homo sapiens) (UniProt P22748); test: Binding affinity to human CA4 by phenol red dye based stopped flow CO2 hydration assay; details: filed as activator; outline: as §1
Carbonic anhydrase 4 (Homo sapiens), sequence (P22748 whole entry): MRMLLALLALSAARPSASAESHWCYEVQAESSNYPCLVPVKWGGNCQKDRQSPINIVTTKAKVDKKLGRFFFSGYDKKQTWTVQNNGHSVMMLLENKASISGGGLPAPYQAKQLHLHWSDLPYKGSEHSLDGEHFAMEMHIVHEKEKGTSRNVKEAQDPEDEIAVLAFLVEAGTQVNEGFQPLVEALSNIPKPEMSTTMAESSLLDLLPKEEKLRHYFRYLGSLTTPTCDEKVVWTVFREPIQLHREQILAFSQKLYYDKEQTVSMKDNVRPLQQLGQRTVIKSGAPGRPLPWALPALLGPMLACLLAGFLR

[7] = molecular target: Carbonic anhydrase 1 (Homo sapiens) (UniProt P00915); test: Binding affinity to human CA1 by phenol red dye based stopped flow CO2 hydration assay; details: filed as activator; outline: as §1
Carbonic anhydrase 1 (Homo sapiens), sequence (P00915 2-261 limits assumed): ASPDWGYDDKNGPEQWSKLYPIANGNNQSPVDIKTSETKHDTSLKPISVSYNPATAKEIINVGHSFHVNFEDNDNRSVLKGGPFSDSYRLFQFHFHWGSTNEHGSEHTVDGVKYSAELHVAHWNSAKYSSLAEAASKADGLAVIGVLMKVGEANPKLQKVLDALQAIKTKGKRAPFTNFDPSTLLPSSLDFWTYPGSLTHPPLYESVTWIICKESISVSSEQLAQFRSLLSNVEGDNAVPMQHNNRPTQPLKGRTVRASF

[8] = molecular target: Carbonic anhydrase 5B, mitochondrial (Homo sapiens) (UniProt Q9Y2D0); test: Binding affinity to human CA5b by phenol red dye based stopped flow CO2 hydration assay; details: filed as activator; outline: as §1
Carbonic anhydrase 5B, mitochondrial (Homo sapiens), sequence (Q9Y2D0 whole entry): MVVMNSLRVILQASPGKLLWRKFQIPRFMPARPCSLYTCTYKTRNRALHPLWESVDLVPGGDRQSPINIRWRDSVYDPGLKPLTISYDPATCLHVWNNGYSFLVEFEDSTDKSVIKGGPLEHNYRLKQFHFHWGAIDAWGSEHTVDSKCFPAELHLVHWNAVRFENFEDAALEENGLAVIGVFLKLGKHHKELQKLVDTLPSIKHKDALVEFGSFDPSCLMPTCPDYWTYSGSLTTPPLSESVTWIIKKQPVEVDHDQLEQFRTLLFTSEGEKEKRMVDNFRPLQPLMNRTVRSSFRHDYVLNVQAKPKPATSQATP

[9] = molecular target: Carbonic anhydrase 6 (Homo sapiens) (UniProt P23280); test: Binding affinity to human CA6 by phenol red dye based stopped flow CO2 hydration assay; details: filed as activator; outline: as §1
Carbonic anhydrase 6 (Homo sapiens), sequence (P23280 whole entry): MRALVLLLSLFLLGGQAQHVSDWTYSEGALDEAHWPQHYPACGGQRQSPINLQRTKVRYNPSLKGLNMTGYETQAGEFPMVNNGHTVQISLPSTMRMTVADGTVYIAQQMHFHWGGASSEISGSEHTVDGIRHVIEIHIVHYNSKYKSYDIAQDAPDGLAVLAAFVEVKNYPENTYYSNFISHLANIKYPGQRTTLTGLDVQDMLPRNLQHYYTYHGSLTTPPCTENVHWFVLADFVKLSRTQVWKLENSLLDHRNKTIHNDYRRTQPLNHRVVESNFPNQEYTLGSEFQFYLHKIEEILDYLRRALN

[10] = molecular target: Carbonic anhydrase 12 (Homo sapiens) (UniProt O43570); test: Binding affinity to human CA12 by phenol red dye based stopped flow CO2 hydration assay; details: filed as activator; outline: as §1
Carbonic anhydrase 12 (Homo sapiens), sequence (O43570 whole entry): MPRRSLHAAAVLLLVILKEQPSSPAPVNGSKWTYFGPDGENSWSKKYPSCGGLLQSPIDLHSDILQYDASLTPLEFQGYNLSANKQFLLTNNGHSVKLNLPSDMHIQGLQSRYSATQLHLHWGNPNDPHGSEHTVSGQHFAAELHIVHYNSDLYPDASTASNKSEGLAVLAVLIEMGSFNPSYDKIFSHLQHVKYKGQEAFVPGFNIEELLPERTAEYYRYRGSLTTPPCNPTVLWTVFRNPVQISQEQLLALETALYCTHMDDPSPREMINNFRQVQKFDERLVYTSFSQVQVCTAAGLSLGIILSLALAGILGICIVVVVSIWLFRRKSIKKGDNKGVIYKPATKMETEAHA

[11] = molecular target: Carbonic anhydrase 3 (Homo sapiens) (UniProt P07451); test: Binding affinity to human CA3 by phenol red dye based stopped flow CO2 hydration assay; details: filed as activator; outline: as §1
Carbonic anhydrase 3 (Homo sapiens), sequence (P07451 whole entry): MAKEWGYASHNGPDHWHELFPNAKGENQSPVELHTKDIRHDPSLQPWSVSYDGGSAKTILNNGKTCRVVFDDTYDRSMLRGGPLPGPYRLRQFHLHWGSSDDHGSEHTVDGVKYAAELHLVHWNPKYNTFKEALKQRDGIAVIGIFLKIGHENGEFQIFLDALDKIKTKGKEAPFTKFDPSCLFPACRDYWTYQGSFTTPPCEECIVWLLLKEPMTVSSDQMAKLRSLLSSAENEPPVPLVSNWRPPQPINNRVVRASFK

[12] = molecular target: Carbonic anhydrase 2 (Homo sapiens) (UniProt P00918); test: Binding affinity to human CA2 by phenol red dye based stopped flow CO2 hydration assay; outline: as §1
[13] = molecular target: T1, Amine oxidase [flavin-containing] B (Homo sapiens, UniProt P27338)
T1 sequence (P27338 whole entry): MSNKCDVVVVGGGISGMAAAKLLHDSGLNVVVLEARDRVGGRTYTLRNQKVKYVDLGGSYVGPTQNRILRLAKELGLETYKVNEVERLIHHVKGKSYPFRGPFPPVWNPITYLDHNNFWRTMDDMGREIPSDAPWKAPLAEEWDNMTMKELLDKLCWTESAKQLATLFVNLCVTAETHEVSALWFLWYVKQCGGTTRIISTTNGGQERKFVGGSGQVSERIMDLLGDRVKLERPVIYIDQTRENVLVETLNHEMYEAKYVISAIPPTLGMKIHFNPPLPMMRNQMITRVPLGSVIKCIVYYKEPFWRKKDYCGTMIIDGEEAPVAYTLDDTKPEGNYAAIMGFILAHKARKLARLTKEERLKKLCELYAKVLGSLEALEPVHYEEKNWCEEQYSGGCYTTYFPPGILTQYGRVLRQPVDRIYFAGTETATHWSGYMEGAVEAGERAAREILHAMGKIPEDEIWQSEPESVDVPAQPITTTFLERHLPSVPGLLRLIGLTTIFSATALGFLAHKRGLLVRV

[14] = molecular target: T2, Amine oxidase [flavin-containing] A (Homo sapiens, UniProt P21397); test: Inhibition of human recombinant MAO-A assessed as inhibition of 4-hydroxyquinoline formation using kynuramine as substrate by fluorescence spectrophotometry analysis
T2 sequence (P21397 whole entry): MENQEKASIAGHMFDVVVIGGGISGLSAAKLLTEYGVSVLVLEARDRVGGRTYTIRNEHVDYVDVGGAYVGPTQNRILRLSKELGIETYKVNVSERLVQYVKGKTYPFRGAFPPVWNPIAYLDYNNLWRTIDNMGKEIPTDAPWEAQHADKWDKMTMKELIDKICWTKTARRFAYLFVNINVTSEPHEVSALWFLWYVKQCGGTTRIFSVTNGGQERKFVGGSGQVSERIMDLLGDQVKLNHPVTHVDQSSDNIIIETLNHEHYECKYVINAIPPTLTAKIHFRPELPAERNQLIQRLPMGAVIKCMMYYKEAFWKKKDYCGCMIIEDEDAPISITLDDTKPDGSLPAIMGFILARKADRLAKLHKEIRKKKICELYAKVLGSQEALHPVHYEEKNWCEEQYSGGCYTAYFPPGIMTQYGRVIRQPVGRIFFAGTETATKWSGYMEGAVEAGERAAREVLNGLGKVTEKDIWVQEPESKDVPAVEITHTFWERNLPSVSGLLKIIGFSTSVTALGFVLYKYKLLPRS
Outline: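 Recombinant human MAO-A with kynuramine as substrate. The 4-hydroxyquinoline product was quantified by fluorescence spectrophotometry, and IC50 values were determined.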

Carbonic anhydrase 5A, mitochondrial (Homo sapiens), sequence (P35218 whole entry, canonical isoform): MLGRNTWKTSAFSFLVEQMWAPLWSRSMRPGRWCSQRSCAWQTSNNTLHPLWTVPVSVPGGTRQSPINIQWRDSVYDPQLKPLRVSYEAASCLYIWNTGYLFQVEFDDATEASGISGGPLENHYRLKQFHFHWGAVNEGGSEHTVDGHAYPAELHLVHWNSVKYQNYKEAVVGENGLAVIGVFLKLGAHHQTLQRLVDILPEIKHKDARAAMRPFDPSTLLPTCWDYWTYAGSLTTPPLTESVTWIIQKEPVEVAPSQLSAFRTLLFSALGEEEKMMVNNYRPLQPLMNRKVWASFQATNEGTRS

| Compound | Ka [1] | Ka [2] | Ka [3] | Ka [4] | Ka [5] | Ka [6] | Ka [7] | Ka [8] | Ka [9] | Ka [10] | Ka [11] | Ka [12] | IC50 [13] | IC50 [14] |
| --- | --- | --- | --- | --- | --- | --- | --- | --- | --- | --- | --- | --- | --- | --- |
| COc1cc([Te]CC(C)N)cc(OC)c1OC (stereo not drawn) | 9.4 µM | 1.2 µM | 58.3 µM | 85.2 µM | 14.3 µM | 4.4 µM | 9.5 µM | 29.5 µM | 69.2 µM | 32.7 µM | 60.6 µM | > 100 µM | – | – |
| Cc1cccc(C)c1[Se]CC(C)N (stereo not drawn) | 20.9 µM | 1.1 µM | 83.3 µM | 81.2 µM | 21.4 µM | 9.5 µM | 6 µM | 22.7 µM | 31.4 µM | 78.2 µM | 90.8 µM | > 100 µM | 2.79 µM | 1.68 µM |
| Cc1ccc([Te]CC(C)N)cc1 (stereo not drawn) | 4 µM | 2.4 µM | 82.7 µM | 74.4 µM | 21.9 µM | 5.3 µM | 8.2 µM | 15.7 µM | 23.6 µM | 80.4 µM | 73.5 µM | > 100 µM | – | 6.66 µM |
| COc1ccc([Se]CC(C)N)cc1 (stereo not drawn) | 20.3 µM | 8.7 µM | 60.4 µM | 73.2 µM | 23.3 µM | 8.7 µM | 21.4 µM | 25.8 µM | 46.4 µM | 68.8 µM | 66.8 µM | > 100 µM | 36.8 µM | 1.21 µM |
| CC(N)CSc1ccc(Br)cc1 (stereo not drawn) | 12.4 µM | 3.8 µM | 54.4 µM | 63.3 µM | 14.8 µM | 7.4 µM | 7.7 µM | 22.7 µM | 61.6 µM | 72.9 µM | 5.4 µM | > 100 µM | – | 3.89 µM |
| CC(N)C[Se]c1ccc(F)cc1 (stereo not drawn) | 13.1 µM | 2.6 µM | 46.9 µM | 22.8 µM | 13.4 µM | 6.1 µM | 19.6 µM | 20.2 µM | 48.5 µM | 90.6 µM | 13.1 µM | > 100 µM | 13.4 µM | 10.5 µM |
| CC(N)C[Te]c1ccccc1 (stereo not drawn) | 14.2 µM | 3.2 µM | 49.7 µM | 22.2 µM | 41.2 µM | 5.9 µM | 9.9 µM | 21.7 µM | 73.1 µM | 52.5 µM | 59.7 µM | > 100 µM | – | 25.4 µM |
